Data published in ChEMBL document CHEMBL1287801, “Discovery of NBI-77860/GSK561679, a potent corticotropin-releasing factor (CRF1) receptor antagonist with improved pharmacokinetic properties” (Bioorg Med Chem Lett, 2010).

Experiments:
[1] = target: T1, Corticotropin-releasing factor receptor 1 (Homo sapiens, UniProt P34998); assay: Antagonist activity at human recombinant CRF1 receptor; assay type: functional
T1 sequence (P34998 whole entry): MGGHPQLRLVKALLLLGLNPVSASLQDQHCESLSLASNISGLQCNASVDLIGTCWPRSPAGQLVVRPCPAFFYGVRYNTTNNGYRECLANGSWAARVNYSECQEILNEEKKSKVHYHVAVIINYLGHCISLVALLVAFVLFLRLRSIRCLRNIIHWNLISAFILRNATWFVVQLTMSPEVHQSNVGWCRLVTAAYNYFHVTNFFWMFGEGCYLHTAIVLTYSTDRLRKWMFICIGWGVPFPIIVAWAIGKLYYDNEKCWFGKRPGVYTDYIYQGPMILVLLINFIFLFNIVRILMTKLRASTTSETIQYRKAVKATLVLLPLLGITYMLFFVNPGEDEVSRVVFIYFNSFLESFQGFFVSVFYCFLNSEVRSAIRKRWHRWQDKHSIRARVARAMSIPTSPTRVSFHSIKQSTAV

[2] = Metabolic stability in human liver microsome assessed as maximum bioavailability; assay type: ADME; details: liver microsomes, read-out: Max Achievable Bioavailability
[3] = Volume of distribution in rat at 5 mg/kg, iv after 72 hrs; assay type: ADME, organism-based; parameters: dose 5 mg/kg, route intravenous; details: in vivo
In short: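 Rats received a single intravenous dose of 5 mg/kg in a 72 h pharmacokinetic study. Clearance and volume of distribution at steady state (Vdss) were derived.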

Rattus norvegicus = assay: AUC (0 to 24 hrs) in rat at 10 mg/kg, po; assay type: ADME, organism-based, Plasma; parameters: time < 24 hr, dose 10 mg/kg, route oral; details: in vivo
In short: (§1)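 Rats were given a single oral dose of 10 mg/kg and followed for 24 h. Plasma exposure was expressed as AUC0–24 and oral bioavailability was determined. Brain and plasma levels were measured 1 h post-dose to give the brain/plasma ratio.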

[4] = Ratio of drug uptake in brain to plasma in rat at 10 mg/kg, po; assay type: ADME, organism-based; parameters: dose 10 mg/kg, route oral; details: brain and plasma, read-out: BPR; in short: as §1

Structure (SMILES) | Ki [1] [nM] | Fh [2] [%] | other results
COc1ccc(-c2c(C)nn3c(NCc4nc(C)no4)cc(C)nc23)c(C)c1 | 63.1 |  | 
CCN(Cc1nc(C)no1)c1cc(C)nc2c(-c3ccc(OC)cc3C)c(C)nn12 | 5.01 | 17 | 
COc1ccc(-c2c(C)nn3c(NC(C)Cc4nc(C)no4)cc(C)nc23)c(C)c1 (stereo not given) | 31.6 | 32 | 
CCC(Nc1cc(C)nc2c(-c3ccc(OC)cc3C)c(C)nn12)c1nnc(C)o1 (stereo not given) | 100 | 64 | 
COc1ccc(-c2c(C)nn3c(NC(C)Cc4nnc(C)o4)cc(C)nc23)c(C)c1 (stereo not given) | 251 |  | 
COc1ccc(-c2c(C)nn3c(NC(C)Cc4noc(C)n4)cc(C)nc23)c(C)c1 (stereo not given) | 79.4 | 26 | 
CCC(Nc1cc(C)nc2c(-c3ccc(OC)cc3OC)c(C)nn12)c1nc(C)no1 (stereo not given) | 50.1 |  | 
CCCN(CCC)c1cc(C)nc2c(-c3cnc(N(C)C)cc3C)c(C)nn12 |  | 17 | 
CC[C@H](Nc1cc(C)nc2c(-c3ccc(OC)cc3C)c(C)nn12)c1nc(C)no1 [VERUCERFONT] |  |  | Vd [3]: 7.5 L/kg; AUC (Rattus norvegicus): 3130 ng·h/mL; Kp [4]: 1.6
